# Screens from PubChem BioAssay.
# An excerpt weighted towards active compounds, which were near 3.5% of everything screened.
# MrgX1 ag = activates human MrgX1 receptor signaling | Q96LB2 | MrgX1-HEK293 cells, Fluo-4 calcium fluorescence, agonist mode; active compounds read high | B-score at 10 µM | actives 0.44% (n = 310,000) | AID 588627;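 active = calcium response B-score plate-corrected fluorescence ratio at least 3 library SD, with starting fluorescence B-score inside 5 SD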
# Target sequence (Q96LB2 whole entry, looked up): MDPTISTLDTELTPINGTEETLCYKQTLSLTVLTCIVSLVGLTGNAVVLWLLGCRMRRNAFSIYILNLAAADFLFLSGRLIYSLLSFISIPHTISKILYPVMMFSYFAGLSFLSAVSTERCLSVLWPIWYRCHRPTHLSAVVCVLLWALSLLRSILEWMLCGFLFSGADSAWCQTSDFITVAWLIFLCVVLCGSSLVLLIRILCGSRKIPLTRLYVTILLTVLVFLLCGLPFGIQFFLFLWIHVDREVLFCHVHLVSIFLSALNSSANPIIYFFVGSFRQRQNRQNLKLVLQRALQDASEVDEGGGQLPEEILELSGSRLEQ
#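 Test system: HEK293 cells stably expressing human MrgX1 receptor; amount: 15,000 cells per well; doses: compound delivered in addition one of three; times: overnight plating before 1 h dye loading; detection: Fluo-4 NW calcium-flux fluorescence, kinetic read; read-out basis: B-scored fluorescence response ratio; controls: positive and negative controls per plate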
# RGS4 inh = inhibitors of human RGS4 | P49798 | HEK293 M3R/RGS4 inducible, Fluo-4 calcium flux; active compounds read high; triggered by carbachol at its EC20 | B-score at 10 µM | actives 0.45% (n = 310,000) | AID 463165;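 active = B-score, a plate-corrected calcium signal, over three deviations above library mean, with baseline fluorescence within five deviations of library mean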;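 also: RGS4 expression induced by doxycycline in cells with stable M3 receptor; B-score is computed from the integrated fluorescence ratio over baseline after carbachol; higher B-score means a larger calcium signal and so more RGS4 inhibition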
# Target sequence (P49798 whole entry, looked up): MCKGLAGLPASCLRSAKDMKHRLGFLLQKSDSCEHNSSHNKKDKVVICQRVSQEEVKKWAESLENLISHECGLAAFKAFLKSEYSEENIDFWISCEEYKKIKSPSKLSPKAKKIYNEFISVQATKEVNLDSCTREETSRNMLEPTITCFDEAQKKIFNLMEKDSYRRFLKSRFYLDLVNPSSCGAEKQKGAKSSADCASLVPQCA
# MrgX1 allo act = allosterically activates human MrgX1 receptor signaling; Q96LB2; MrgX1-HEK293, Fluo-4 calcium flux, FDSS; active compounds read high; B-score at 10 µM; actives 0.63% (n = 310,000); AID 588675;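 active = plate-corrected calcium response at least 3 library SD above typical, normal starting fluorescence, not activating the receptor alone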;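 also: compound read alongside a low EC10 to EC30 dose of BAM8-22 agonist; peak minus trough fluorescence over baseline measured at the second addition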
# RGS4 act = potentiators or activators of RGS4. HEK293 M3R/inducible RGS4, carbachol calcium flux Fluo4; active compounds read low. B-score at 10 µM. actives 0.92% (n = 310,000). AID 463111;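 active = B-score of the integrated calcium signal more than 4 SD below the library mean, with starting fluorescence not abnormally high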;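 also: negative B-score means reduced calcium response which marks RGS4 activation or potentiation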
#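 Material: Inducible-RGS4 HEK293 cells carrying M3 receptor; also added: carbachol at ECmax as muscarinic agonist stimulus; incubation: compound preincubation 20 min at room temperature before agonist; signal: Fluo4-AM (2 µM) calcium-flux fluorescence, kinetic read; measure: integrated calcium ratio converted to B score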
# MrgX1 antag = blocks BAM8-22 activation of human MrgX1 receptor. Q96LB2. MRGX1-HEK293 calcium flux, Fluo-4, BAM8-22 antagonism; active compounds read low. B-score at 10 µM. actives 1.3% (n = 310,000). AID 588676;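 active = calcium-response B-score plate-corrected more than 3 library SD below zero, starting fluorescence within 5 deviations, no agonist response on first addition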;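 also: peak minus trough fluorescence over baseline after final BAM8-22 challenge near maximal dose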
# RGS4 inh valid = validation of RGS4 inhibitors; shares compounds with RGS4 inh; HEK293 M3R/RGS4, carbachol calcium Fluo-4 fluorescence; carbachol added at its EC20; 0 = buffer wells, 100 = carbachol control; calcium response, % at 10 µM; actives 65% (n = 1,700); AID 492999;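 active = duplicate-averaged calcium response above the buffer-only control mean plus 5 SD of those controls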;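 also: integrated fluorescence ratio F max minus min over baseline F0; higher response in RGS4-induced cells means RGS4 inhibition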
# M3R Ca ctr = checks RGS4 inhibitor effects in non-induced HEK293 M3R cells. AID 493000. shares compounds with RGS4 inh. actives 20% (n = 1,900). carbachol calcium Fluo-4; submaximal (EC20) carbachol stimulus; buffer wells 0%, carbachol control wells 100%. activity (percent), % at 10 µM; call rule not given here;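 also: RGS4 induction absent so cells express M3R without RGS4; higher means more calcium signal and flags a non-specific hit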
# M3R basal Ca ctr = signal in non-induced cells without carbachol, RGS4 inhibitor counter-screen. shares compounds with RGS4 inh. HEK293 M3R/RGS4 non-induced, Fluo-4 calcium, no carbachol; normalised: buffer wells 0%, carbachol wells 100%. calcium response (agonist-mode artifact), % at 10 µM. actives 22% (n = 1,900). AID 493001;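 active = duplicate-averaged calcium rise in uninduced cells above buffer wells' mean plus 5 SD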
# Numbers without * were called inactive; i = inactive; . = not tested or not shown.
SMILES,MrgX1 ag,RGS4 inh,MrgX1 allo act,RGS4 act,MrgX1 antag,RGS4 inh valid,M3R Ca ctr,M3R basal Ca ctr
CCCCC1=CC2=C(c3ccco3)C(=O)C(C)(OC(=O)c3ccc(OC)cc3)C(=O)C2=CN1c1ccc(OC)cc1 (stereo not drawn),i,5.3*,i,i,i,7.0%*,i,i
CN(C)c1ccc(/C=C(\NC(=O)c2ccccc2)C(=O)NCc2cccnc2)cc1,i,i,i,i,i,i,i,i
O=C(Nc1cccc(N2C(=O)C=CC2=O)c1)c1cccs1,35*,21*,i,i,i,33%*,i,48%*
O=C(Cc1ccccc1)Nc1ccccc1C(=O)O,i,i,i,i,i,.,.,.
Cc1nnc(Sc2cc(NCCO)c([N+](=O)[O-])c3nonc23)s1,.,i,.,i,.,i,i,i
Cc1cccc(N2C(=O)/C(=C\c3ccc(C(=O)O)cc3)c3ccccc3C2=O)c1,i,10*,i,i,i,38%*,i,i
CCc1ccc(C(C(=O)NCc2ccc(F)cc2)N(C(=O)c2csnn2)C2CC2)cc1 (stereo not drawn),i,i,i,i,i,.,.,.
CCOC(=O)c1cc(N)cc([N+](=O)[O-])c1,i,i,i,i,i,.,.,.
CC(=O)/C=C/n1c(=S)oc2ccccc21,i,10*,i,i,i,21%*,i,7.0%*
O=C(Nc1cnc2ccccn2c1=O)c1ccc(Cl)cc1,i,4.8*,i,i,i,i,i,i
CC(=O)Nc1cccc(NC(=O)c2cc(-c3cccnc3)nc3ccc(Br)cc23)c1,i,i,i,i,i,.,.,.
CCOC(=O)[C@@H]1[C@H]2COc3ccc(Br)cc3[C@@H]2N2C(=O)N(c3cccc(Cl)c3)C(=O)[C@]12C,i,i,i,i,i,i,i,i
Cc1ccccc1C(=O)Nc1ccc2c(c1)nc(CCNC(=O)c1ccco1)n2C,i,i,i,i,i,.,.,.
COc1cccc(Sc2cc(N3CCOCC3)nc(-c3ccccc3)n2)c1,i,8.8*,i,i,i,34%*,i,i
COc1cc(C2C(C#N)=C(N)Oc3c2c(-c2ccccc2)nn3-c2ccccc2)cc(OC)c1OC (stereo not drawn),i,i,i,i,i,.,i,i
Cc1cccc(C(=O)OC(C)C(=O)NC(=O)NC2CCCCC2)c1O (stereo not drawn),i,i,i,i,i,.,.,.
CN1CCN(c2ccccc2NC(=O)c2ccc([N+](=O)[O-])cc2Cl)CC1,i,i,i,i,i,.,.,.
CC(=O)Nc1cccc(C(=O)/C=C/c2ccc(F)cc2)c1,i,i,i,i,i,i,i,10%*
O=C(c1ccccc1)N1CCN(C(=S)NCc2ccc3c(c2)OCO3)CC1,i,i,i,i,i,.,.,.
CCOc1ccccc1NC(=O)C(C)SCc1ccccc1 (stereo not drawn),i,i,i,i,i,.,.,.
COc1cc(/C=C2/SC(=S)N(Cc3ccccc3)C2=O)ccc1O,i,6.4*,11*,i,i,12%*,i,34%*
Cc1ccc(NCc2ccccc2O)cc1,i,i,i,i,i,.,.,.
CCOC(=O)[C@@H]1[C@H]2COc3ccccc3[C@@H]2N2C(=O)N(c3ccc(OC)cc3)C(=O)[C@]12C,i,i,i,i,i,i,i,7.5%*
CC(C)(Oc1ccc(Cl)cc1)C(=O)N/N=C/c1cn[nH]c1-c1ccccc1,i,5*,i,i,i,26%*,i,i
Cc1ccc2c(c1)c1c(n2C)-c2[nH]ncc2CC1,i,5.5*,i,i,i,18%*,i,i
SMILES,MrgX1 ag,RGS4 inh,MrgX1 allo act,RGS4 act,MrgX1 antag,RGS4 inh valid,M3R Ca ctr,M3R basal Ca ctr
CCC1(CC)C(=O)N(C)C(=O)NC1=NCc1ccccc1,i,i,i,i,i,.,.,.
O=C(O)c1ccc(/C=N/NC(=O)c2ccc(NS(=O)(=O)c3cccs3)cc2)cc1,i,i,i,i,i,.,.,.
CCOC(=O)[C@@H]1[C@H]2COc3ccccc3[C@@H]2N2C(=O)N(c3cccc(Cl)c3)C(=O)[C@@]12C,i,i,i,i,i,i,i,i
CC1(C)CC(=O)C(C(C2=C(O)CC(C)(C)CC2=O)c2ccc(Br)s2)C(=O)C1 (stereo not drawn),i,18*,i,i,i,88%*,i,74%*
COc1cccc(/C=N/n2c(N)nc3ccccc32)c1OC,i,i,i,i,i,.,.,.
CC(C(=O)OCC(=O)c1cccc([N+](=O)[O-])c1)N1C(=O)C2C3C=CC(C3)C2C1=O (stereo not drawn),i,i,i,i,i,.,.,.
CCOC(=O)CSC1=NC(=O)/C(=C/c2ccc(Br)cc2)S1,i,i,i,i,i,.,36%*,i
Cc1cc(S(=O)(=O)Nc2ccc(N(C)C)cc2)c(C)s1,i,i,i,i,i,.,.,.
COc1ccc(CCNC(=O)c2csc3c2CCCC3)cc1,i,i,i,i,i,.,.,.
Cn1ccnc1Sc1cc(NCCCO)c([N+](=O)[O-])c2nonc12,i,17*,i,i,i,50%*,i,i
COc1ccc(-n2c(SCC#N)nnc2-c2ccc(NS(=O)(=O)c3ccc(C)cc3)cc2)cc1,i,7.2*,i,i,i,13%*,i,i
CCC1(C)Cc2ccccc2-c2nc(NN)[nH]c(=O)c21 (stereo not drawn),i,i,i,i,i,.,.,.
